Laboratory results reported in ChEMBL document CHEMBL6182829, “Developing peptide-based fusion inhibitors as an antiviral strategy utilizing coronin 1 as a template” (RSC Med Chem, 2025).
Active and inactive are the calls of the source. No cut-off for these calls is given here. Where a SMILES comes first, the peptide text is derived from it.

Assays:
Lipid bilayer [1] = experiment: Inhibition of PEG-induced DOPC/DOPE/DOPG/CH (40/30/10/20 mol%) (20 CH) small unilamellar vesicles fusion assessed as content mixing at 1:100 compound: lipid concentration preincubated for 10 mins followed by PEG addition by spectrofluorometric analysis
In short: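 Content mixing by Tb3+/DPA complex fluorescence. Vesicles loaded with 8 mM TbCl3 or 80 mM DPA, external probe removed by gel filtration. Mixed 1:1 at 200 μM lipid; peptide 2 μM added 10 min before 6% (w/v) PEG, 37 °C. Normalised to co-encapsulated and detergent-treated samples.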

Lipid bilayer [2] = experiment: Inhibition of PEG-induced DOPC/DOPE/DOPG/CH (50/30/10/10 mol%) (10 CH) small unilamellar vesicles fusion assessed as content mixing at 1:100 compound: lipid concentration preincubated for 10 mins followed by PEG addition by spectrofluorometric analysis (reference value: 33 %)
In short: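 Tb3+-loaded (8 mM TbCl3) and DPA-loaded (80 mM) SUVs, external probe removed by Sephadex G-75, mixed 1:1 at 200 μM total lipid in 10 mM TES, 100 mM NaCl, 1 mM EDTA, 1 mM CaCl2, pH 7.4, 37 °C; 2 μM peptide added 10 min before 6% (w/v) PEG; Tb/DPA fluorescence rise over time, normalized with detergent; inhibition relative to no-peptide control.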

CC[C@H](C)[C@H](NC(=O)[C@H](CC(C)C)NC(=O)[C@H](C)NC(=O)[C@@H](NC(=O)[C@H](Cc1ccccc1)NC(=O)[C@H](CCCCN)NC(=O)[C@@H]1CCCN1C(=O)[C@H](CC(N)=O)NC(=O)[C@@H](NC(=O)[C@H](C)NC(=O)[C@H](CS)NC(=O)[C@H](Cc1ccccc1)NC(=O)CNC(=O)[C@H](CO)NC(=O)[C@H](CC(=O)O)NC(=O)[C@H](Cc1c[nH]c2ccccc12)NC(=O)[C@@H](NC(=O)[C@@H](N)[C@@H](C)O)[C@@H](C)O)C(C)C)C(C)C)C(=O)N[C@@H](CS)C(=O)N[C@@H](CCC(=O)O)C(=O)N[C@@H](C)C(=O)N[C@@H](CO)C(=O)NCC(=O)O (H-TTWDSGFCAVNPKFVALICEASG-OH)
inhibition (Lipid bilayer [1]): inactive
inhibition (Lipid bilayer [2]): 5%
